For orientation: IC50 means the midpoint of a concentration-inhibition curve. The term inhibition denotes the drop in the measured response relative to a control, in per cent.

In test [1] the test system is Trifolium alexandrinum. As to the kind of experiment: Post-emergent herbicidal activity against Trifolium alexandrinum assessed as dry biomass at 20 uM after 14 days relative to control. It is filed as functional. Put shortly:
(§1)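 Plants were grown 18 days in a greenhouse, then sprayed with compound dissolved in MeOH with Tween 20 and maize oil. Controls were sprayed with distilled water containing the same MeOH, Tween 20 and maize oil. Dry biomass of all leaves was weighed 14 days after spraying, and differences from control were judged by Student's t-test (p < 0.05).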

Test [2] relates to Lolium multiflorum. The test is described as follows: Post-emergent herbicidal activity against Lolium multiflorum (Italian ryegrass) assessed as dry biomass at 60 uM after 14 days relative to control. It counts as functional. Put shortly: as §1
Test [3] relates to Physalis ixocarpa. As to the kind of experiment: Post-emergent herbicidal activity against Physalis ixocarpa assessed as dry biomass at 20 uM after 14 days relative to control. It is filed as functional. Put shortly: as §1
Test [4] has as its system Lolium multiflorum. The test is described as follows: Post-emergent herbicidal activity against Lolium multiflorum (Italian ryegrass) assessed as dry biomass at 20 uM after 14 days relative to control. It is filed as functional. Put shortly:
as §1

Test [5] relates to Trifolium alexandrinum. As to the kind of experiment: Post-emergent herbicidal activity against Trifolium alexandrinum assessed as dry biomass at 60 uM after 14 days relative to control. It is filed as functional. An outline of the steps:
as §1

The subject of test [6] is Lolium multiflorum. As to the kind of experiment: Post-emergent herbicidal activity against Lolium multiflorum (Italian ryegrass) assessed as dry biomass at 40 uM after 14 days relative to control. It is filed as functional. An outline of the steps: as §1
The test system of test [7] is Triticum aestivum. As to the kind of experiment: Post-emergent herbicidal activity against Triticum vulgare var. Salamanca (wheat) assessed as dry biomass at 20 uM after 14 days relative to control. It is filed as functional. An outline of the steps:
as §1

The test system of test [8] is Trifolium alexandrinum. The test is described as follows: Post-emergent herbicidal activity against Trifolium alexandrinum assessed as dry biomass at 40 uM after 14 days relative to control. It is filed as functional. Put shortly: as §1
Test [9] has as its system Physalis ixocarpa. The test is described as follows: Post-emergent herbicidal activity against Physalis ixocarpa assessed as dry biomass at 60 uM after 14 days relative to control. It is filed as functional. An outline of the steps:
as §1

The subject of test [10] is Physalis ixocarpa. The test is described as follows: Post-emergent herbicidal activity against Physalis ixocarpa assessed as dry biomass at 40 uM after 14 days relative to control. It counts as functional. Put shortly:
as §1

Test [11] concerns Triticum aestivum. As to the kind of experiment: Post-emergent herbicidal activity against Triticum vulgare var. Salamanca (wheat) assessed as dry biomass at 60 uM after 14 days relative to control. It is filed as functional. Put shortly:
as §1

In test [12] the test system is Triticum aestivum. The test is described as follows: Post-emergent herbicidal activity against Triticum vulgare var. Salamanca (wheat) assessed as dry biomass at 40 uM after 14 days relative to control. It counts as functional. An outline of the steps:
as §1

Test [13] is described as follows: Inhibition of mitochondrial complex 1 in Homo sapiens (human) T47D cells by Clark's electrode method. It counts as cell-based.
The test system of test [14] is Physalis ixocarpa. The test is described as follows: Herbicidal activity against Physalis ixocarpa assessed as inhibition of root elongation after 5 days. Particulars: 120 h.
For test [15], the system named is Lolium multiflorum. The test is described as follows: Herbicidal activity against Lolium multiflorum (Italian ryegrass) assessed as inhibition of shoot elongation after 5 days. Particulars: 120 h.
The subject of test [16] is Spinacia oleracea. As to the kind of experiment: Inhibition of hill reaction in Spinacia oleracea (spinach) chloroplast. It is filed as functional.
Test [17] concerns Trifolium alexandrinum. The test is described as follows: Herbicidal activity against Trifolium alexandrinum assessed as inhibition of root elongation after 5 days. The settings on record: 120 h.
For test [18], the system named is Lolium multiflorum. The test is described as follows: Herbicidal activity against Lolium multiflorum (Italian ryegrass) assessed as inhibition of seed respiration after 5 to 72 hr by Clark's electrode method. It is filed as functional, organism-based. An outline of the steps: (§2)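 Seeds imbibed in 10 mL water on filter paper in Petri dishes, with compound at 10–50 μM (dissolved in MeOH, final MeOH under 1%); controls received the same water and MeOH. O2 uptake was measured polarographically after 5, 24, 48 and 72 h of imbibition, and consumption rate was calculated. IC50 at 72 h was derived by probit/linear regression. Replicate experiments, means ± S.E.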

Test [19] has as its system Triticum aestivum. As to the kind of experiment: Herbicidal activity against Triticum vulgare var. Salamanca (wheat) assessed as inhibition of root elongation after 4 days. The settings on record: 96 h.
Test [20] has as its system Triticum aestivum. As to the kind of experiment: Herbicidal activity against Triticum vulgare var. Salamanca (wheat) assessed as inhibition of seed respiration after 72 hr by Clark's electrode method. It counts as functional, organism-based. An outline of the steps:
(§3)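 Seeds were imbibed in 10 mL water in Petri dishes with compound at 10–50 μM, as in the germination set-up. O2 uptake was measured after 5, 24, 48 and 72 h with an oxygen electrode, where O2-reduction current was converted to voltage. Consumption rate was calculated, with replicates as mean ± S.E. IC50 came from probit analysis.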

Test [21] deals with Trifolium alexandrinum. As to the kind of experiment: Herbicidal activity against Trifolium alexandrinum assessed as inhibition of seed respiration after 72 hr by Clark's electrode method. It counts as functional, organism-based. An outline of the steps: as §3
Test [22] concerns Physalis ixocarpa. As to the kind of experiment: Herbicidal activity against Physalis ixocarpa assessed as inhibition of seed respiration after 5 to 72 hr by Clark's electrode method. It is filed as functional, organism-based. An outline of the steps:
as §2

Test [23] has as its system Lolium multiflorum. As to the kind of experiment: Herbicidal activity against Lolium multiflorum (Italian ryegrass) assessed as inhibition of seed germination at 50 uM after 5 days. It counts as functional. Particulars: 120 h. An outline of the steps: (§4)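 Seeds were placed on filter paper in Petri dishes (20 seeds for T. vulgare) and wetted with deionized water or test solution. Compound was given in MeOH at under 1%, and controls held matching MeOH. Three replicate experiments were run. Germination was scored as 1 mm root extrusion, and root and shoot length were measured on all germinated seeds. Student's t-test was used, and IC50 values came from probit analysis.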

Test [24] concerns Triticum aestivum. As to the kind of experiment: Herbicidal activity against Triticum vulgare var. Salamanca (wheat) assessed as inhibition of seed germination after 4 days. Particulars: 96 h.
The subject of test [25] is Physalis ixocarpa. The test is described as follows: Herbicidal activity against Physalis ixocarpa assessed as inhibition of seed respiration after 72 hr by Clark's electrode method. It is filed as functional, organism-based. An outline of the steps:
as §3

The test system of test [26] is Physalis ixocarpa. The test is described as follows: Herbicidal activity against Physalis ixocarpa assessed as inhibition of seed respiration at 10 to 50 uM by Clark's electrode method. The settings on record: TDE = time-dependent effect. It is filed as functional, organism-based. An outline of the steps:
as §2

Test [27] has as its system Trifolium alexandrinum. The test is described as follows: Herbicidal activity against Trifolium alexandrinum assessed as inhibition of shoot elongation after 5 days. Particulars: 120 h.
Test [28] has as its system Physalis ixocarpa. As to the kind of experiment: Herbicidal activity against Physalis ixocarpa assessed as inhibition of shoot elongation after 5 days. The settings on record: 120 h.
Test [29] deals with Trifolium alexandrinum. The test is described as follows: Herbicidal activity against Trifolium alexandrinum assessed as inhibition of seed respiration after 5 to 72 hr by Clark's electrode method. It is filed as functional, organism-based. Put shortly:
as §2

Test [30] has as its system Trifolium alexandrinum. As to the kind of experiment: Herbicidal activity against Trifolium alexandrinum assessed as inhibition of seed respiration at 10 to 50 uM by Clark's electrode method. It counts as functional, organism-based. The settings on record: TDE = time-dependent effect. Put shortly:
as §2

Test [31] has as its system Trifolium alexandrinum. The test is described as follows: Herbicidal activity against Trifolium alexandrinum assessed as inhibition of seed germination after 5 days. Particulars: 120 h.
For test [32], the system named is Triticum aestivum. As to the kind of experiment: Herbicidal activity against Triticum vulgare var. Salamanca (wheat) assessed as inhibition of seed respiration after 5 to 72 hr by Clark's electrode method. It counts as functional, organism-based. An outline of the steps: as §2
Test [33] relates to Lolium multiflorum. As to the kind of experiment: Herbicidal activity against Lolium multiflorum (Italian ryegrass) assessed as inhibition of seed respiration after 72 hr by Clark's electrode method. It is filed as functional, organism-based. Put shortly:
as §3

The test system of test [34] is Spinacia oleracea. The test is described as follows: Inhibition of light reaction of photosynthesis in Spinacia oleracea (spinach) chloroplast. It counts as functional.
Test [35] deals with Lolium multiflorum. As to the kind of experiment: Herbicidal activity against Lolium multiflorum (Italian ryegrass) assessed as inhibition of root elongation after 5 days. The settings on record: 120 h.
Test [36] has as its system Physalis ixocarpa. The test is described as follows: Herbicidal activity against Physalis ixocarpa assessed as inhibition of seed germination at 50 uM after 5 days. The settings on record: 120 h. It is filed as functional. Put shortly: as §4
Test [37] has as its system Lolium multiflorum. The test is described as follows: Herbicidal activity against Lolium multiflorum (Italian ryegrass) assessed as inhibition of seed germination after 5 days. The settings on record: 120 h.
In test [38] the test system is Physalis ixocarpa. As to the kind of experiment: Herbicidal activity against Physalis ixocarpa assessed as inhibition of seed germination after 5 days. Particulars: 120 h.
Test [39] relates to Triticum aestivum. The test is described as follows: Herbicidal activity against Triticum vulgare var. Salamanca (wheat) assessed as inhibition of seed respiration at 10 to 50 uM by Clark's electrode method. It counts as functional, organism-based. Particulars: TDE = time-dependent effect. Put shortly:
as §2

Test [40] has as its system Lolium multiflorum. The test is described as follows: Herbicidal activity against Lolium multiflorum (Italian ryegrass) assessed as inhibition of seed respiration at 10 to 50 uM by Clark's electrode method. Particulars: TDE = time-dependent effect. It is filed as functional, organism-based. An outline of the steps:
as §2

In test [41] the test system is Triticum aestivum. The test is described as follows: Herbicidal activity against Triticum vulgare var. Salamanca (wheat) assessed as inhibition of shoot elongation after 4 days. The settings on record: 96 h.

Structures are written as SMILES.

With `C[n+]1ccc(-c2cc[n+](C)cc2)cc1.[Cl-].[Cl-]` [PARAQUAT DICHLORIDE], the Activity in the test with Trifolium alexandrinum [1] came out at 67%; in the test on Lolium multiflorum [2], 32%; with Physalis ixocarpa [3], 96%; in the test on Lolium multiflorum [4], 97%; with Trifolium alexandrinum [5], 57%; with Lolium multiflorum [6] it was 54%. The Activity is given as 83% in the test with Triticum aestivum [7]; 59% in the test on Trifolium alexandrinum [8]; 84% with Physalis ixocarpa [9]; 100% with Physalis ixocarpa [10]; 67% in the test on Triticum aestivum [11]; 67% with Triticum aestivum [12].

For the compound `CC(C)(O)[C@H]1CC[C@](C)([C@@H](O)CC[C@](C)(O)[C@H]2CC[C@H]3O[C@@H]([C@]4(C)CC[C@@H](Br)C(C)(C)O4)CC[C@]3(C)O2)O1` [THYRSIFEROL], the IC50 in test [13] stood at 3 µM.

As to `CCCCC[C@H]1CCCCCCCCCC(=O)O[C@H]2[C@H](O)[C@@H](CO)O[C@@H](O[C@H]3[C@H](O1)O[C@H](C)[C@H](O)[C@@H]3O)[C@@H]2O[C@@H]1O[C@@H](C)[C@H](OC(=O)[C@@H](C)CC)[C@@H](O[C@@H]2O[C@@H](C)[C@H](O)[C@@H](O)[C@H]2O)[C@H]1OC(=O)[C@@H](C)CC` [TRICOLORIN A], the IC50 with Physalis ixocarpa [14] was 13.8 µM; in the test on Lolium multiflorum [15], 12.3 µM; with Spinacia oleracea [16], 5 µM; in the test on Trifolium alexandrinum [17], 18 µM; with Triticum aestivum [19] it was 24.1 µM; with Triticum aestivum [20] it was 25.7 µM. Besides, the IC50 with Trifolium alexandrinum [21] came to 22.6 µM; with Triticum aestivum [24] it was 25.7 µM; with Physalis ixocarpa [25] it was 11.7 µM; in the test on Trifolium alexandrinum [27] it was 12.7 µM; in the test on Physalis ixocarpa [28], 12.7 µM; with Trifolium alexandrinum [31] it was 16 µM. For the same compound, the half-inhibitory concentration (IC50) with Lolium multiflorum [33] came to 8 µM; in the test on Lolium multiflorum [35], 15.3 µM; in the test on Lolium multiflorum [37], 16.1 µM; in the test with Physalis ixocarpa [38] it was 13.8 µM; in the test with Triticum aestivum [41], 8.5 µM. The Activity with Trifolium alexandrinum [1] came out at 87%; with Lolium multiflorum [2], 38%; in the test on Physalis ixocarpa [3] it was 104%; in the test with Lolium multiflorum [4], 91%; in the test with Trifolium alexandrinum [5], 63%; in the test with Lolium multiflorum [6] it was 53%. Further, the Activity in the test on Triticum aestivum [7] is recorded as 82%; with Trifolium alexandrinum [8], 83%; in the test with Physalis ixocarpa [9] it was 78%; in the test on Physalis ixocarpa [10] it was 84%; with Triticum aestivum [11], 67%; in the test on Triticum aestivum [12] it was 78%. In addition, the inhibition entry was “Dose-dependent effect” with Lolium multiflorum [18]; “Dose-dependent effect” with Physalis ixocarpa [22]; “tde” with Physalis ixocarpa [26]; “Dose-dependent effect” in the test on Trifolium alexandrinum [29]; “tde” with Trifolium alexandrinum [30]; “Dose-dependent effect” in the test with Triticum aestivum [32]. The inhibition entry in the test with Triticum aestivum [39] and in the test on Lolium multiflorum [40] was “tde” in each case. For the same compound, the inhibition at 50 µM in the test on Lolium multiflorum [23] and with Physalis ixocarpa [36] was 100% in each case. In the test with Spinacia oleracea [34], this compound gave a UC50 of 0.33 µM.

(Values after ChEMBL document CHEMBL3046181 (Molecules, 2013).)
